ARNT TACC3 PPI: disruptors of human ARNT/TACC3 interaction; inhibition, % at 9.99 µM; AID 623870; 390,000 compounds, 0.66% hits; AlphaScreen His-ARNT PAS-B/GST-TACC3 binding, luminescence; TACC3 fragment carries E629A point mutation;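 active = mean inhibition of replicates at least 50% and at least half of replicates each reaching 50%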;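 also: 0% = complete ARNT plus TACC3 wells and 100% = ARNT alone without TACC3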
CFTR F508del cor: correctors of CFTR F508del function in bronchial epithelial cells; 350,000 compounds, 0.36% hits; activity (quench increase), % at 7.58 µM; AID 720511; CFBE cells, YFP halide quenching; stimulated with forskolin plus potentiator P3; % fluorescence drop versus neutral controls;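 active = mean added fluorescence quench of at least 8% versus neutral control, with both replicates also reaching 8%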;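 also: cells transiently co-express mutant CFTR-F508del with the halide-sensitive YFP; corrector assay measuring rescue of mutant channel to the surface after 24 h compound exposure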
PGC1a acetyl inh: PGC1a acetylation modulation, inhibitor mode; AID 651687; 350,000 compounds, 0.17% hits; U2OS PGC1a acetylation, AlphaScreen anti-acetyl-lysine; with virally co-expressed GCN5 acetyltransferase; inhibition, % at 15.6 µM;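 active = every replicate shows inhibition of at least 40%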;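 also: 0% = neutral control wells and 100% = positive control wells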
CAL PDZ FP-1: inhibitors of human CAL PDZ peptide binding | 330,000 compounds, 0.02% hits | inhibition, % at 20 µM | purified CAL PDZ, TMR-peptide fluorescence polarization, 1 h | AID 504414;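 active = highest replicate inhibition of at least 40%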;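 also: plate controls were DMSO neutral control wells for no effect and unlabeled competitor peptide control wells for full effect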
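System: purified tagged CAL PDZ domain construct (CerCALP). Schedule: 1 h incubation at room temperature before polarization reading. Medium: 25 mM sodium phosphate pH 7.4, 150 mM NaCl, TCEP, IgG, Thesit. Read-out: percent inhibition from loss of millipolarization. Measured by: FP readout, S and P plane fluorescence. Probe or stimulus: fluorescent TMR peptide probe.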
miR-122 sensor: miR-122 inhibition in Huh7 cells. Huh7 miR-122 Renilla luciferase sensor, 48 h; neutral wells = 0, positive control = 100. activation (reporter increase), % at 12.5 µM. 340,000 compounds, 0.3% hits;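 active = mean replicate activation score at least 90 and every replicate individually at or above 90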;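 also: higher luciferase means less miR-122 activity so hits act as miR-122 inhibitors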
CAL PDZ FP-2: inhibitors of human CAL PDZ peptide binding; purified CAL PDZ, TMR-peptide fluorescence polarization, 1 h; inhibition, % at 24.9 µM; 300,000 compounds, 0.92% hits;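 active = mean inhibition of at least 30% with at least half of replicates also reaching 30%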;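 also: 0% = DMSO neutral control and 100% = excess unlabeled competitor peptide PRC23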
The depositor's hits bear a star; / = not tested or not shown; [ ] = another dose, or the depositor's remark. A selection: hits, their analogues and other compounds. The true share with any hit is near 1.7%.

SMILES	ARNT TACC3 PPI	CFTR F508del cor	PGC1a acetyl inh	CAL PDZ FP-1	miR-122 sensor	CAL PDZ FP-2
Cn1c(SCC(=O)NNC(=O)c2ccc(Br)cc2)nnc1-c1cccnc1	-1	0	/	0	/	63*
CN1C=CC=C/C1=C1\SC(=S)N(c2ccccc2)C1=O	-1	/	6	0	-27	-3
COc1ccc(S(=O)(=O)N(C)C[C@@H]2OCCCC[C@H](C)Oc3ccc(NC(=O)CCCN(C)C)cc3C(=O)N([C@@H](C)CO)C[C@H]2C)cc1	0	0	-10	/	-5[16.7 µM]	/
COc1ccc(OC)c(-c2nnc3n2N=C(c2ccc(OC)c(OC)c2)CS3)c1	18	9.5*	/	-9	/	-10
Cc1cc(C(=O)N/N=C/c2c(C)[nH]n(-c3ccccc3)c2=O)n[nH]1	84*	1	/	-3	2	0
c1ccc(-c2nc(NCCCN3CCOCC3)c3ccccc3n2)cc1	6	/	5	-2	-3	1
Cc1nc(/C(N)=N/OC(=O)c2ccccc2Cl)c(C(F)(F)F)o1	0	-1	14	-1	8	68*
COc1cc2c(c(Br)c1N)-c1cc(Br)c(N)cc1C2=O	/	8.5*	-3	/	-2	/
Cn1ncc2c(O/N=C(\N)c3ccc(C(C)(C)C)cc3)ncnc21	1	/	96*	-1	-14	/
COc1ccc(/C=C/CN2CCCC(CO)(Cc3cccc(Cl)c3)C2)cc1 (stereo not given)	10	0	-13	-2	-11	54*
COc1ccc2c(c1)OC[C@H]1[C@H]2N2C(=O)c3ccccc3NC(=O)[C@@]2(C)[C@H]1c1ccccc1	-10	1	/	-1	/	-7
O=C(NC(=S)Nc1ccc(S(=O)(=O)NC2CCCCC2)cc1)c1cccs1	-1	4	/	-1	396*	-6
CCOc1ccc(NC(=O)CN(C)S(=O)(=O)c2cccs2)cc1	-2	/	0	-1	-2	59*
O=C(CNc1cccc([N+](=O)[O-])c1)NCCCc1ccccc1	/	-1	/	0	3	38*
c1ccc(-c2csc(Nc3ncccn3)n2)cc1	-2	/	/	-3	/	1
O=c1c(O)c(-c2cccs2)oc2ccccc12	-11	/	3	0	-6	-5
Cc1noc(C)c1NC(=O)N(C)C[C@H]1Oc2ccc(NS(=O)(=O)c3c(C)noc3C)cc2C(=O)N([C@@H](C)CO)C[C@@H]1C	/	1	5	/	0[16.7 µM]	/
O=C1c2cccc3c(O)ccc(c23)C(=O)N1c1ccc(Cl)cc1	9	19*	/	1	-9	-6
NC(=O)NC(CC(=O)NNC(=O)c1cccs1)c1ccc(Cl)cc1 (stereo not given)	2	0	6	1	-8	31*
CC(C)COc1ccc(C(=O)Nc2ccc(N3CCOCC3)cc2N2CCOCC2)cc1	-6	2	/	0	/	-2
Cc1ccccc1C(=O)NN1C(=O)CSC1=S	/	1	3	1	1	-6
CCc1ccc(S(=O)(=O)/N=C2\C=C(NS(=O)(=O)c3ccccc3)C(=O)c3ccccc32)cc1	19	0	/	0	24	-8
C[C@H]1CN([C@@H](C)CO)S(=O)(=O)c2ccc(Br)cc2O[C@@H]1CN(C)S(=O)(=O)c1ccccc1F	/	-1	-64	/	68[16.7 µM]	/
C=CCn1c(SCC(=O)NC2CCCCC2)nnc1-c1ccccn1	10	-5	-1	0	1	122*
COc1cccc(NC(=O)N[C@@H]2CC[C@H](CC(=O)N3CCOCC3)O[C@@H]2CO)c1	1	-1	3	/	/	/
COc1ccc(NC(=O)Nc2ccc3c(c2)CC(=O)N([C@@H](C)CO)C[C@@H](C)[C@H](CN(C)C(=O)Nc2ccc(F)cc2)O3)cc1	/	-3	10	/	0[16.7 µM]	/
CN(C)S(=O)(=O)Oc1ccc(C(=O)Nc2cccc(Cl)c2)cc1	2	/	/	0	/	-8
Cc1ccnn1CC(=O)N/N=C/c1cccs1	-10	/	/	-1	/	-1

Bioassay records deposited in PubChem by Broad Institute.
